In one data set the test system is Rattus norvegicus. The data set can be described thus: Inhibition of plasma triglyceride accumulation in Sprague-Dawley rat at 10 mg/kg, po dosed 2 hrs before lipid challenge and measured at 18 hrs by lipid tolerance test. In kind it is functional.
Data set [1] addresses T1, Diacylglycerol O-acyltransferase 1 (Homo sapiens, UniProt O75907).
T1 sequence (O75907 whole entry): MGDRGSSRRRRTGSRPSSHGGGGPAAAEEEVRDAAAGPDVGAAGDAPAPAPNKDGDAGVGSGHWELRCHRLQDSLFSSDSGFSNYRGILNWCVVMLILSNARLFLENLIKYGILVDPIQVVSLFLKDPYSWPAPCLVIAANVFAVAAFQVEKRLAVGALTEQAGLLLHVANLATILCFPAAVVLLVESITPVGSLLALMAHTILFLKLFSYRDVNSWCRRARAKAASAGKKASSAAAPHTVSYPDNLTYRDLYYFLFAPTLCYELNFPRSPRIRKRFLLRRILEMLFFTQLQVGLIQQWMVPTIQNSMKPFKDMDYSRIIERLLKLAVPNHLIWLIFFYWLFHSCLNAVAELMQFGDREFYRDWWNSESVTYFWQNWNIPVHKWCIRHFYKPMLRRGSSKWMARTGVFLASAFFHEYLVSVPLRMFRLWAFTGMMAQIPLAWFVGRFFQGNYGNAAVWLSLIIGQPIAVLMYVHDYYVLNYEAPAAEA
The data set can be described thus: Inhibition of human DGAT1.

Data set [2] has as its target T2, Diacylglycerol O-acyltransferase 1 (Mus musculus, UniProt Q9Z2A7).
T2 sequence (Q9Z2A7 whole entry): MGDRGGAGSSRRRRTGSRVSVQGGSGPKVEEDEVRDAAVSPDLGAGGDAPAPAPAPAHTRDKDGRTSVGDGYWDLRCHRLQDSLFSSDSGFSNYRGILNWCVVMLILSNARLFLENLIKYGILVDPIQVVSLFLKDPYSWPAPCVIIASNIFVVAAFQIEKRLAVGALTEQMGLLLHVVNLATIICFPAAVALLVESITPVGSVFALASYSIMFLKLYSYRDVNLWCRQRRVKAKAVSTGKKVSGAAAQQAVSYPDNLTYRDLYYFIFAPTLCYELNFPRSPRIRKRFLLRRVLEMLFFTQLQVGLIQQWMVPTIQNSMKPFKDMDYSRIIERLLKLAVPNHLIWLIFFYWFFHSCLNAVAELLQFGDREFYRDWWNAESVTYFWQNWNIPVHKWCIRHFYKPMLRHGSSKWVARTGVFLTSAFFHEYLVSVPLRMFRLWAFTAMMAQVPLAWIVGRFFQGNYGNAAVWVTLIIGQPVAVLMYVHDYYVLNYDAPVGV
The data set can be described thus: Inhibition of mouse DGAT1.

The target in data set [3] is T3, Sterol O-acyltransferase 1 (Homo sapiens, UniProt P35610).
T3 sequence (P35610 whole entry): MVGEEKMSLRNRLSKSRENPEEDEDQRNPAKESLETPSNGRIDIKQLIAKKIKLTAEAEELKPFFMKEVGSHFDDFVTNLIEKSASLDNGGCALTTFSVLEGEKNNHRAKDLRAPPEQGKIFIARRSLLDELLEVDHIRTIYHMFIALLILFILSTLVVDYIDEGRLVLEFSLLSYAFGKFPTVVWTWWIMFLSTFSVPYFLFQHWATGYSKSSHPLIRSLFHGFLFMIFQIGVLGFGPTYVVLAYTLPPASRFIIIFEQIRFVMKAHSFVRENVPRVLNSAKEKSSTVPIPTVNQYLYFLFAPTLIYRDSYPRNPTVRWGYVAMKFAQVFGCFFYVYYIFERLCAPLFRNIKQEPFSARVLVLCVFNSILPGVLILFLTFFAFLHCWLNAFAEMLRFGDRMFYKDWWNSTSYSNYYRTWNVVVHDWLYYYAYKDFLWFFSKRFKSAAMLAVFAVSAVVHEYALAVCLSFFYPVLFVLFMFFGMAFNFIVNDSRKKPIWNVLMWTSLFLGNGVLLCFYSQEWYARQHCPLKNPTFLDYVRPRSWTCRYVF
The experiment in a line: Inhibition of human ACAT1.

The target in data set [4] is T4, Sterol O-acyltransferase 1 (Homo sapiens) (UniProt P35610).
T4 sequence (whole entry): T3 sequence (P35610 whole entry)
The experiment in a line: Inhibition of human ACAT1 at 10 uM. In a few lines:
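Human ACAT1 inhibition was tested at a single concentration of 10 μM. The value is reported as percent inhibition.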

The target of another data set is Adenosine receptor A2a (Homo sapiens, UniProt P29274). The experiment in a line: Binding affinity to human A2A receptor. In a few lines:
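Recombinant human A2A receptor was tested in an in-house radioligand competition binding assay. The value is reported as Ki.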

For data set [5], the system named is Mus musculus. The experiment in a line: Inhibition of plasma triglyceride accumulation in mouse at 10 mg/kg, po dosed 2 hrs before lipid challenge and measured at 18 hrs by lipid tolerance test. In kind it is functional. In a few lines:
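Mouse lipid tolerance test measuring plasma triglyceride excursion. Dosing was 10 mpk oral, with triglyceride reduction read at 18 h.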

The target in data set [6] is Voltage-gated inwardly rectifying potassium channel KCNH2 (Homo sapiens, UniProt Q12809). The experiment in a line: Displacement of radiolabeled MK499 from human ERG. In outline: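 hERG off-target activity was measured in a competitive binding assay against radiolabeled MK-499. The value is reported as Ki.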
Voltage-gated inwardly rectifying potassium channel KCNH2, sequence (Q12809 whole entry): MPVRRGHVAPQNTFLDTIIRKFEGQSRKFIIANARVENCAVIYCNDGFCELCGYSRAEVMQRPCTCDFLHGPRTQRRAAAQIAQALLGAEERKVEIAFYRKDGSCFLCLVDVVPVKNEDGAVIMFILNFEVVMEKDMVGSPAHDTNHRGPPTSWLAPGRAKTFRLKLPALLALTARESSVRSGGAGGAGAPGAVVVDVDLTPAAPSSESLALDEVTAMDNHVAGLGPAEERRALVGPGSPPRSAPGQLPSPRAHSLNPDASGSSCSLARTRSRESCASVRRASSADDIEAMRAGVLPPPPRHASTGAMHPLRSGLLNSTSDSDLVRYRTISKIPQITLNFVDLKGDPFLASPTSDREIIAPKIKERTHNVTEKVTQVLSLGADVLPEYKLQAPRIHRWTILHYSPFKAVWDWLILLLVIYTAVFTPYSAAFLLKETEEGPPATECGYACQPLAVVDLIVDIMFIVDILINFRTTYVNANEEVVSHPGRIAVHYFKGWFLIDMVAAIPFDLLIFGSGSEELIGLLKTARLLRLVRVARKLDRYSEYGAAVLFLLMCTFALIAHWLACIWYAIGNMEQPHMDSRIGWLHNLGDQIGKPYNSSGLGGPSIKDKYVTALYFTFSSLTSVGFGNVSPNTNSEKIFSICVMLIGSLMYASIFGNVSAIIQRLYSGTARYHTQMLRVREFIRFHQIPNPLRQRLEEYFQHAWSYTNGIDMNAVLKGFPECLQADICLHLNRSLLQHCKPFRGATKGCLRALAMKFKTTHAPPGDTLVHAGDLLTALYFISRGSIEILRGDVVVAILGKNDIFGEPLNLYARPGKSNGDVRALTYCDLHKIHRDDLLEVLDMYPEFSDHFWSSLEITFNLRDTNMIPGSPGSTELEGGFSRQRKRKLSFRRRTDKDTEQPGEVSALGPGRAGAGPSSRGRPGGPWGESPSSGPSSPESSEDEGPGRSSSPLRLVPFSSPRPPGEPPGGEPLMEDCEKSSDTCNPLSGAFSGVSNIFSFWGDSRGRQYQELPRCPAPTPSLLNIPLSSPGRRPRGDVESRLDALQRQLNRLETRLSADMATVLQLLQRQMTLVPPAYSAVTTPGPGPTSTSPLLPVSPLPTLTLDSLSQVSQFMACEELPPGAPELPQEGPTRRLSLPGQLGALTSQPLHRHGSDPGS
The species named for data set [7] is Homo sapiens. The experiment in a line: Selectivity index, ratio of Ki for human A2A receptor to KI IC50 for human DGAT1.
Data set [8] concerns Mus musculus. The data set can be described thus: Reduction in cumulative body weight gain in wild type mouse at 10 mg/kg, po dosed daily for 6 days measured starting from day 3. Format: functional, organism-based. Also on record: dose 10 mg/kg. In a few lines:
(§1)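 Wild-type and DGAT1 knockout mice were dosed daily at 10 mpk for six days. Cumulative body weight gain and food intake were compared with vehicle-treated groups.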

The test system of data set [9] is Mus musculus. The data set can be described thus: Reduction in food intake in wild type mouse at 10 mg/kg, po dosed daily for 6 days measured starting from day 3. In kind it is functional, organism-based. Also on record: dose 10 mg/kg. In a few lines: (§2)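 Wild-type and DGAT1 knockout mice were dosed daily at 10 mpk for six days. Cumulative body weight gain and food intake were compared with vehicle-treated groups of the same genotype.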

Data set [10] has as its system Mus musculus. The data set can be described thus: Reduction in cumulative body weight gain in DGAT1 knockout mouse at 10 mg/kg, po dosed daily for 6 days. Format: functional, organism-based. Further details: dose 10 mg/kg. In outline:
as §1

Data set [11] deals with Mus musculus. The data set can be described thus: Reduction in food intake in DGAT1 knockout mouse at 10 mg/kg, po dosed daily for 6 days. In kind it is functional, organism-based. Also on record: dose 10 mg/kg. In a few lines:
as §2

Data set [12] can be described thus: Solubility in PBS buffer at pH 2. In kind it is physicochemical. In outline:
(§3)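 High-throughput solubility test in PBS buffer at pH 2 and at pH 7. Free form and salt forms (TFA, formate, ammonium) were tested separately.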

A short description of data set [13]: Solubility in PBS buffer at pH 7. Format: physicochemical. In outline:
as §3

The test system of data set [14] is Homo sapiens. The experiment in a line: Reduction in fasting triglyceride levels in familial chylomicronemia syndrome patient at 20 mg dosed daily. Format: functional.

Calls of active or inactive are those of the source. The rule behind the calls is not given here.

Adenosine receptor A2a, sequence (P29274 whole entry): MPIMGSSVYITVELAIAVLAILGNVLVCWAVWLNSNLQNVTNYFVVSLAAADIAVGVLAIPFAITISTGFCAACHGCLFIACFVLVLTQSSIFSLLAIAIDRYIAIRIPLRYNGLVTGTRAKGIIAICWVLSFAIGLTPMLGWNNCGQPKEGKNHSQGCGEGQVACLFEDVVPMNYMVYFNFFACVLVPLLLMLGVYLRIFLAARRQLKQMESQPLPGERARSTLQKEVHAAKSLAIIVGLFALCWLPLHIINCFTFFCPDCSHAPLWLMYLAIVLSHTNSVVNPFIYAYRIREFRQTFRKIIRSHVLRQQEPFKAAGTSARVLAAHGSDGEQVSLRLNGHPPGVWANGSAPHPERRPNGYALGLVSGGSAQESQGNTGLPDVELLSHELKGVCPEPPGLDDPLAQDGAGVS

Consider `CC1(C)Oc2ncnc(N)c2N=C1c1ccc([C@H]2CC[C@H](CC(=O)O)CC2)cc1`, for which the inhibition in vivo (in general, how much of the control response was suppressed) at 10 mg/kg with Rattus norvegicus was found to be 100%.

In the case of `O=C(O)[C@H]1CC[C@H](OC2CCN(c3ccc(-c4nc5cc(Cl)ccc5[nH]4)cn3)CC2)CC1`, the IC50 (usually the concentration needed to halve the response being measured) is 0.0029 µM in data set [1], 0.029 µM in data set [2] and over 10 µM in data set [3]. In addition, the inhibition (usually the relative decrease from the control value, in per cent) in data set [4] was determined as 4%. Moreover, the Ki (usually a measure of affinity in units of concentration, obtained from inhibition or displacement) at Adenosine receptor A2a was found to be 3.5 µM; in data set [6] it was 4 µM. The compound further had an inhibition in vivo at 10 mg/kg with Mus musculus [5] of 75%. Also, the Selectivity ratio in the data set listed under Homo sapiens [7] is over 1000.

In the case of `O=C(O)[C@H]1CC[C@@H](OC2CCN(c3ccc(-c4nc5cc(Cl)ccc5[nH]4)cn3)CC2)CC1`, the IC50 is 0.0022 µM in data set [1], 0.011 µM in data set [2] and over 10 µM in [3]. In addition, the inhibition in data set [4] was determined as 13%. Also, the inhibition in vivo at 10 mg/kg in the data set on Mus musculus [5] came to 52%. In data set [6], this compound registered a Ki of 15 µM.

Take `O=C(O)[C@H]1CC[C@H](OC2CCN(c3ccc(-c4nc5cc(C(F)(F)F)ccc5[nH]4)cn3)CC2)CC1`: in [4], the inhibition amounted to 23%. Also, in the data set filed under Homo sapiens [7], the Selectivity ratio was over 1000. The outcome in the data set on Mus musculus [8] and with Mus musculus [9] was Active. Moreover, the outcome with Mus musculus [10] and in the data set with Mus musculus [11] was inactive.

For the compound `O=C(O)[C@H]1CC[C@H](OC2CCN(c3ccc(-c4nc5cc(F)ccc5[nH]4)cn3)CC2)CC1`, the half-maximal inhibitory concentration (IC50) is 0.11 µM in [2] and over 10 µM in data set [3]. Also, the inhibition in data set [4] stood at 5%. The Ki on Adenosine receptor A2a is 9.7 µM; in data set [6], over 60 µM.

Regarding `O=C(O)[C@H]1CC[C@@H](OC2CCN(c3ccc(-c4nc5cc(C(F)(F)F)ccc5[nH]4)cn3)CC2)CC1`, the values for the 50% inhibitory concentration (IC50) in data set [1], in [2] and in data set [3] were 0.0025 µM, 0.008 µM and over 10 µM, respectively. Moreover, in data set [4], the inhibition came out at 22%. Also, the Ki worked out at 8 µM on Adenosine receptor A2a and 7 µM in data set [6]. This compound also came in with an inhibition in vivo at 10 mg/kg in the data set on Mus musculus [5] of 75%. In addition, the Selectivity ratio in the data set listed under Homo sapiens [7] is over 1000.

As to `O=C(O)C(F)(F)F.O=C(O)[C@H]1CC[C@H](OC2CCN(c3ccc(-c4nc5cc(C(F)(F)F)ccc5[nH]4)cn3)CC2)CC1`, the solubility – broadly, how much of the substance goes into solution per volume – in [12] turned out to be 130 µM; in data set [13], 151 µM.

For the compound `O=C(O)[C@H]1CC[C@@H](OC2CCN(c3ccc(-c4nc5cc(F)ccc5[nH]4)cn3)CC2)CC1`, the figures for the IC50 in data set [1], in data set [2] and in data set [3] were 0.0058 µM, 0.026 µM and over 10 µM, respectively. The inhibition in data set [4] was -2%. For the same compound, the inhibition constant (Ki) is over 10 µM on Adenosine receptor A2a and 11 µM in [6]. Besides, the inhibition in vivo at 10 mg/kg in the data set with Mus musculus [5] was determined as 55%. In addition, in the data set listed under Homo sapiens [7], the Selectivity ratio was over 1000.

For `O=C(O)C[C@H]1CC[C@H](c2ccc(-c3ccc(Nc4ccc(C(F)(F)F)nc4)cn3)cc2)CC1` [PRADIGASTAT], in the data set on Homo sapiens [14], the “inhibition (INH)” value amounted to 40%.
